FN deposition inh – fibronectin deposition inhibition; AH1F fibroblasts, Alexa488-fibronectin deposition fluorescence, overnight; inhibition, % at 12.6 µM; 0.086% of 350,000 active; AID 743247;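 active = mean inhibition across replicates of 30% or more, regardless of how many single replicates reach that level; inconclusive = mean under 30% yet at least half of replicates reach 30%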
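material = AH1F fibroblast monolayer depositing Alexa488-labelled fibronectin into matrix | amount = 10000 AH1F cells/well | buffer or medium = DMEM plus 2% serum, read in PBS | incubation = 1 h cell adhesion before compound, then overnight fibronectin incubation | detection = fluorescence at 485 nm excitation, 525 nm emission | evaluation = percent inhibition as loss of matrix-bound fibronectin fluorescence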
PGC1a acetyl inh – modulators of PGC1a acetylation; U2OS PGC1a acetylation, AlphaScreen anti-acetyl-lysine; with virally co-expressed GCN5 acetyltransferase; inhibition, % at 15.6 µM; 0.17% of 350,000 active;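 active = every replicate shows inhibition of at least 40%; inconclusive = mean inhibition at least 40% but some replicate below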
HIV Env fusion – inhibitors of HIV Env-mediated cell fusion. AID 651610. HeLa-JRFL Env/CEM21 cell fusion, luciferase. inhibition, % at 12.3 µM. 1.1% of 360,000 active;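 active = mean replicate inhibition score of at least 50 and every replicate individually at or above 50; inconclusive = only one of the two criteria met; inactive = mean below 50 and not all replicates reaching 50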
PglD inh – blocks C. jejuni PglD acetyltransferase activity | purified PglD enzyme, DTNB colorimetric CoA detection | inhibition, % at 12.5 µM | 0.098% of 360,000 active | AID 602405; in the data active = inhibition above about 16%, passing the limit was not always enough; inconclusive = no clear call, values can overlap the other calls
Ecoli rRNA inh – inhibits bacterial ribosomal RNA function over humanized ribosomes; E. coli WT GFP vs humanized-ribosome RFP mutants, fluorescence, 24 h; active compounds read low; DMSO median 0, no signal -100; GFP signal change (wild-type ribosome), % (no concentration beside the values); 1.6% of 350,000 active; AID 720706;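 active = significant combined selectivity score with lowered wild-type GFP, culture density cut under 30%, mutant RFP and density less affected; inactive = any of these conditions unmet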
DENV2 CPE rescue – inhibitors of DENV2 cytopathic effect. AID 651640. 1.7% of 350,000 active. DENV2-infected cells, cytopathic effect rescue, plate reader. CPE inhibition, % at 9.99 µM; in the data active = CPE inhibition above about 20%, passing the limit was not always enough; inconclusive = no clear call, values can overlap the other calls; tested in BHK-21 cells
Each line names hits and unclear results; the compound was inactive in the other large screens; ! = not active in a repeat; [ ] = remark or other dose. The list is not random: actives were taken first. Their share in the collection is about 3.5%.

Cc1nc2scc(C)n2c(=O)c1S(=O)(=O)Nc1ccc(OC(F)(F)F)cc1	HIV Env fusion 55
COc1ccccc1C=NNC(=O)NN=Cc1ccccc1OC	none
CC(C)NC(=O)N1[C@H](CO)[C@@H](c2ccccc2)C12CN(C(=O)c1ccccn1)C2	none (no result: HIV Env fusion, PglD inh)
COCC#Cc1ccc2c(c1)O[C@@H](CN(C)S(=O)(=O)c1cccc(OC)c1)[C@H](C)CN([C@@H](C)CO)S2(=O)=O	none
C[C@H]1CCCCO[C@@H](CN(C)S(=O)(=O)c2cn(C)cn2)[C@@H](C)CN([C@@H](C)CO)C(=O)c2cc(NS(=O)(=O)c3ccc(Cl)cc3)ccc2O1	DENV2 CPE rescue 47
COCC(=O)Nc1ccc2c(c1)[C@@H]1C[C@H](CC(=O)NCCN3CCCCC3)O[C@@H](CO)[C@@H]1O2	none
Cc1cc(=O)[nH]c2c1cnn2Cc1ccccc1	none (no result: FN deposition inh, HIV Env fusion, Ecoli rRNA inh, DENV2 CPE rescue)
Cc1ccc(C(O)(c2ccccc2)c2ccccc2C(C)N(C)C)c(C)c1 (centres undefined)	HIV Env fusion 79 (no result: PGC1a acetyl inh, PglD inh, Ecoli rRNA inh, DENV2 CPE rescue)
C[C@H](CO)N1C[C@H](C)[C@H](CN(C)C(=O)Nc2ccc(F)cc2)Oc2c(NC(=O)C3CC3)cccc2C1=O	DENV2 CPE rescue 35 (no result: FN deposition inh)
CC(=O)N1CC[C@@H]2[C@H]1c1cc(-c3cccc(F)c3)ccc1N(C)[C@H]2CO	none (no result: HIV Env fusion)
Cc1cc(N2C(=O)C(O)=C(C(=O)c3ccco3)C2c2cccc(Cl)c2)no1 (centres undefined)	Ecoli rRNA inh -31.9 (no result: PGC1a acetyl inh)
C[C@@H]1CN([C@@H](C)CO)C(=O)Cc2cc(NC(=O)Nc3ccc(F)cc3)ccc2O[C@@H]1CN(C)C(=O)Nc1cccc2ccccc12	DENV2 CPE rescue 41 (no result: FN deposition inh)
C[C@@H]1CCCCO[C@@H](CN(C)S(=O)(=O)c2ccc(F)cc2)[C@H](C)CN([C@H](C)CO)C(=O)c2cc(NC(=O)CCCN(C)C)ccc2O1	none
CCCNC(=O)N(C)C[C@H]1Oc2cc(C#CCN(C)C)ccc2S(=O)(=O)N([C@H](C)CO)C[C@@H]1C	none
CC(C)OC(=O)c1c(F)c(F)c(N2CCOCC2)c(F)c1F	PGC1a acetyl inh 57 (no result: Ecoli rRNA inh, DENV2 CPE rescue)
O=C(C[C@@H]1CC[C@@H]2[C@H](COC[C@H](O)CN2Cc2nccs2)O1)NCc1ccccc1F	none (no result: HIV Env fusion)
C/C(N)=C(/C#N)C(=O)CSc1nc(C2CCCCC2)n(-c2ccccc2)n1	HIV Env fusion 67!
CCC(=O)Nc1ccc2c(c1)C(=O)N(C)[C@@H]1CC[C@H](CC(=O)O)O[C@H]1CO2	DENV2 CPE rescue 24 (no result: HIV Env fusion)
CC(C)NC(=O)Nc1ccc2c(c1)C(=O)N([C@@H](C)CO)C[C@@H](C)[C@@H](CN(C)C(=O)c1ccccc1)OCCCC[C@H](C)O2	none (no result: FN deposition inh, PglD inh, DENV2 CPE rescue)
C[C@H]1CN([C@@H](C)CO)C(=O)Cc2cc(NC(=O)Nc3ccc4c(c3)OCO4)ccc2O[C@H]1CN(C)S(C)(=O)=O	none (no result: FN deposition inh)
COc1ccc(CN(C)C[C@H]2Oc3c(NS(=O)(=O)c4cn(C)cn4)cccc3C(=O)N([C@@H](C)CO)C[C@H]2C)cc1	none (no result: FN deposition inh, HIV Env fusion, DENV2 CPE rescue)
Cc1ccc(S(=O)(=O)Nc2cccc3c2O[C@@H](CN(C)C(=O)Nc2ccc4c(c2)OCO4)[C@H](C)CN([C@H](C)CO)C3=O)cc1	none (no result: FN deposition inh, HIV Env fusion)
COc1ccc(S(=O)(=O)NCCC(=O)NCc2ccc(F)cc2)cc1	PGC1a acetyl inh 80 (no result: Ecoli rRNA inh, DENV2 CPE rescue)
O=C(c1cccc(Cl)c1)N1CCN(C(=O)c2ccccc2F)CC1	none (no result: FN deposition inh, HIV Env fusion, Ecoli rRNA inh, DENV2 CPE rescue)
CO[C@H]1CN(C)C(=O)c2cc(NC(=O)NC3CCCC3)ccc2OC[C@@H](C)N(CC2CC2)C[C@@H]1C	none (no result: HIV Env fusion, PglD inh)
O=C(Cc1ccccc1)N1CC(=O)N2[C@@H](CO)[C@H](c3ccc(C#Cc4ccccc4)cc3)[C@@H]2C1	DENV2 CPE rescue 24 (no result: FN deposition inh, HIV Env fusion, PglD inh)
CCS(=O)(=O)c1ncc(Cl)c(C(=O)Nc2ccc(S(=O)(=O)N3CCCC(C)C3)cc2)n1 (centres undefined)	HIV Env fusion 57 (no result: PGC1a acetyl inh)
Cc1ccc(-c2cnc3c(c2)C(=O)N([C@@H](C)CO)C[C@H](C)[C@H](CN(C)C(=O)c2cccc(F)c2)O3)cc1	none
Cc1ccc(/C=N/NC(=O)c2ccc(-n3cnnn3)cc2)cc1	DENV2 CPE rescue 32 (no result: HIV Env fusion)
Cc1ccc(NC(=O)c2ncn(CCCN3CCN(c4ncccn4)CC3)n2)cc1C	HIV Env fusion inconclusive
COc1cc(C(=O)NCc2cccc(Cl)c2)ccc1OCC(=O)N1CCOCC1	DENV2 CPE rescue 115 (no result: PGC1a acetyl inh, PglD inh)
Cc1ccc(CS(=O)Cc2ccc(C(=O)NC3CCCCCC3)o2)cc1 (centres undefined)	none
Cc1noc(C)c1NC(=O)Nc1ccc2c(c1)C(=O)N([C@@H](C)CO)C[C@H](C)[C@H](CN(C)S(=O)(=O)c1cccs1)OCCCC[C@H](C)O2	HIV Env fusion 70[16.7 µM] (no result: PGC1a acetyl inh)
CC1(C(=O)NCc2ccccc2)CCC(=O)N1CCc1c[nH]c2ccccc12 (centres undefined)	none
O=C(C[C@H]1C[C@H]2c3cc(NC(=O)CC4CC4)ccc3O[C@H]2[C@@H](CO)O1)NCc1cc(F)ccc1F	none
COc1ccc(/C=C/C2=NNC(=O)CC2)cc1	HIV Env fusion 60 (no result: PglD inh)
O=C(Nc1ccc(OC(F)(F)F)cc1)Oc1ccccc1N1CCCCC1	Ecoli rRNA inh -50
C[C@H]1CCCCO[C@@H](CN(C)C(=O)NC2CCCCC2)[C@@H](C)CN([C@@H](C)CO)C(=O)c2cc(NC(=O)Nc3ccccc3)ccc2O1	none
Cc1ccc(S(=O)(=O)N(C)C[C@@H]2Oc3ccc(NS(=O)(=O)c4c(C)noc4C)cc3CC(=O)N([C@@H](C)CO)C[C@H]2C)cc1	none (no result: FN deposition inh)
O=C(c1ccccn1)N1CC(=O)N2[C@H](CO)[C@@H](c3ccc(C#Cc4ccccc4)cc3)[C@@H]2C1	DENV2 CPE rescue 52 (no result: FN deposition inh, HIV Env fusion, PglD inh)
C[C@@H]1CN([C@@H](C)CO)C(=O)c2cc(NS(=O)(=O)c3ccc(Cl)cc3)ccc2O[C@@H](C)CCCCO[C@H]1CN(C)S(=O)(=O)c1cccs1	DENV2 CPE rescue 35.8
C[C@@H]1CN([C@H](C)CO)C(=O)c2cc(NC(=O)Cc3ccccc3)ccc2O[C@@H](C)CCCCO[C@@H]1CN(C)Cc1ccc(C(F)(F)F)cc1	HIV Env fusion 65.1[16.7 µM] (no result: FN deposition inh)
CO[C@H]1CN(C)C(=O)c2ccc(NC(=O)Nc3ccccc3)cc2OC[C@@H](C)N(C(=O)CN(C)C)C[C@H]1C	none (no result: HIV Env fusion)
C[C@H]1CCCCO[C@H](CN(C)Cc2ccc(C(F)(F)F)cc2)[C@@H](C)CN([C@@H](C)CO)C(=O)c2cc(NC(=O)Nc3ccccc3)ccc2O1	none
CCC(=O)N(C)C[C@H]1Oc2ncc(C#CCc3ccccc3)cc2C(=O)N([C@@H](C)CO)C[C@H]1C	none (no result: FN deposition inh, HIV Env fusion, PglD inh)
Cc1cc(C)cc(C(=O)Nc2ccc(N3CCCC3)cc2)c1	Ecoli rRNA inh -29.9 (no result: PGC1a acetyl inh, PglD inh)
Cc1ccc(S(=O)(=O)N[C@H]2CC[C@H](CC(=O)NCCN3CCCCC3)O[C@@H]2CO)cc1	none
C[C@@H]1CCCCO[C@@H](CN(C)C(=O)Nc2ccccc2)[C@H](C)CN([C@@H](C)CO)C(=O)c2cc(NS(C)(=O)=O)ccc2O1	DENV2 CPE rescue 43
C[C@@H]1CN([C@H](C)CO)C(=O)Cc2cc(NC(=O)NC3CCCCC3)ccc2O[C@H]1CN(C)C	DENV2 CPE rescue inconclusive (no result: HIV Env fusion)
COc1cccc(/C=N/NC(=O)C(C)n2nc(C)c([N+](=O)[O-])c2C)c1O (centres undefined)	Ecoli rRNA inh -22 (no result: PGC1a acetyl inh, PglD inh)
